# Scp-1 inhibitor: Scp-1 phosphatase inhibitors, primary screen, biochemical, colorimetric, uHTS; Recombinant Scp1, phosphopeptide, malachite green phosphate absorbance; inhibition, % at 20 µM; 340,000 compounds, 0.88% hits; AID 493091, 2011;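 active = inhibition above about 50% at 20 µM, limit read from the data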
#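 Material: truncated SCP-1 phosphatase (76-261aa) / Buffer or medium: 50 mM Tris acetate pH 5.5, 0.005% Tween-20, 10 mM MgCl2 / Compound dosing: one concentration, 20 µM, with 1.0% DMSO / Incubation: 45 min room-temperature reaction, 5 min colour, 30 min stabiliser / Detection: colorimetric free-phosphate detection, absorbance 630 nm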
# DNMT1 inh: human DNMT1 methyltransferase inhibitors, primary screen, biochemical, molecular beacon, fluorescence, HinP1I cleavage, uHTS; AID 588458, 2011; inhibition (reported as % activation of signal), % at 10 µM; 360,000 compounds, 0.83% hits; in the data active = inhibition above about 50%
# SUMO1-SIM PPI: modulators of SUMO1 protein-protein interactions, primary screen, biochemical, uHTS; Small ubiquitin-related modifier 1 (Homo sapiens), P63165; SUMO1 binding to a labelled peptide, TR-FRET, 1 h; inhibition, % at 20 µM; 360,000 compounds, 0.33% hits; in the data active = inhibition above about 37%
# Target sequence (P63165 whole entry, looked up): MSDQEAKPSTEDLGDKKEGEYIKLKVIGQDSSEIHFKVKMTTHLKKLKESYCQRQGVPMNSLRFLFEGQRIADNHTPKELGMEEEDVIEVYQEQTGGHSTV
# STEP inh: STEP phosphatase inhibitors, primary screen, biochemical, fluorescence intensity, uHTS | inhibition, % at 20 µM | 360,000 compounds, 0.25% hits | recombinant STEP, OMFP fluorogenic substrate | AID 588621, 2011 | Tyrosine-protein phosphatase non-receptor type 5 (Homo sapiens), P54829;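 active = inhibition at 20 µM, scaled per plate between control wells, above about 37%, limit read from the data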
# Target sequence (P54829 whole entry, looked up): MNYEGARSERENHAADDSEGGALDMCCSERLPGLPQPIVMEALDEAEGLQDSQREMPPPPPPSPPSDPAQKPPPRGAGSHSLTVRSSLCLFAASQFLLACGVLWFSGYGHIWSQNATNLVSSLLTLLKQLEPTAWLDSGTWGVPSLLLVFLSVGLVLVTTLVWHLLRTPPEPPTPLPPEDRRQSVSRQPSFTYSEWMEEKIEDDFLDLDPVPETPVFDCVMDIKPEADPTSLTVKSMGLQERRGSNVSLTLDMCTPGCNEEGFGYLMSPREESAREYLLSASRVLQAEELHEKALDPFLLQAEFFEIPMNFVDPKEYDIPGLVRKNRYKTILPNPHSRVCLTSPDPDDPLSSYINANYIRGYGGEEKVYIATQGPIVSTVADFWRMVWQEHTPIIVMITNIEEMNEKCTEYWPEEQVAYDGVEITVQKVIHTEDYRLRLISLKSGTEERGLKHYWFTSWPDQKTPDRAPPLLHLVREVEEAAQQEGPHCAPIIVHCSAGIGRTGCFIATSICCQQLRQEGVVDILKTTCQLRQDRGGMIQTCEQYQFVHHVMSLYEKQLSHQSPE
#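 System: STEP (striatal-enriched tyrosine phosphatase) enzyme, cell-free; medium: Bis-Tris pH 6.0 buffer with DTT, detergent; dosing: 20 µM, 1% DMSO; times: reaction 20 min, ambient temperature; detection: fluorescence, 480/540 nm; read-out basis: normalized % inhibition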
# LMPTP block: LMPTP phosphatase inhibitors, primary screen, biochemical, fluorescence intensity, uHTS; Low molecular weight phosphotyrosine protein phosphatase (Homo sapiens), P24666; recombinant LMPTP-A, OMFP fluorogenic substrate; inhibition, % at 20 µM; 360,000 compounds, 0.22% hits;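 active = compounds that cut the enzyme signal by at least half of the control window in the single-dose screen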
#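 Buffer or medium: Bis-Tris pH 6.0, DTT, detergent; Assay system: LMPTP-A enzyme; Quantity: 0.625 nM enzyme; Detection: endpoint fluorescence intensity; Times: 50 min dark incubation at room temperature; Controls: substrate-only low control, DMSO enzyme-plus-substrate high control; Doses: single 20 µM dose; Read-out: percent inhibition versus substrate-only and uninhibited controls; Reagent: 400 µM OMFP.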
# Beacon interf DR: spectral interference with molecular beacon fluorescence, dose response, artefact control for DNMT1 inhibitor project, biochemical, fluorescent molecular beacon. IC50, µM. shares compounds with DNMT1 inh. spectral interference counter-screen. 200 tested, under 10 active; call rule not given here
# DNMT1 inh conf: DNMT1 methyltransferase inhibitor retest, confirmation, biochemical, molecular beacon, fluorescence, single concentration | DNMT1 molecular beacon HinP1I cleavage | shares compounds with DNMT1 inh | inhibition, % at 10 µM | 2,300 compounds, 8% hits;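 active = average inhibition of at least 30% in the single-concentration confirmation test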
# DNMT1 interf: counter-screen for DNMT1 inhibitors: spectral interference; activation (fluorescence interference), % at 10 µM; DNMT1 molecular beacon spectral interference counterscreen, fluorescence 485/520; 2,300 compounds, 1% hits; shares compounds with DNMT1 inh; AID 602387;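 active = activation of at least 30% at 10 µM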;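 note: DNMT1 catalytic domain with a HinP1I cleavage step and a FAM/dabcyl DNA beacon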
# A number is an active result; n = inactive; x = no result given; + = active, no number. Most compounds without a hit are left out; they make up all but 1.7% or so of the library.
SMILES,Scp-1 inhibitor,DNMT1 inh,SUMO1-SIM PPI,STEP inh,LMPTP block,DNMT1 inh conf,DNMT1 interf,others
Cc1ccc(C(=O)NCC(=O)N2CCN(c3cccc(Cl)c3)CC2)s1,n,n,n,n,n,x,x,
CCCN1CCC(=O)N([C@H](CN=[N+]=[N-])Cc2ccccc2)CC1,n,n,n,n,n,x,x,
CC(=O)/C(=N\Nc1ccccc1)Oc1ccc(Br)cc1,n,n,n,n,n,x,x,
COc1cc(/C=C2/C(C)=C(C#N)c3nc(N)c(C#N)c(C)c32)ccc1OCC(=O)O,n,x,x,x,x,x,x,
Cc1nc(NC(=O)c2ccco2)sc1-c1csc(Nc2ccc(Cl)cc2Cl)n1,n,63,n,n,n,n,n,
CCOC(=O)c1c(NC(=O)c2cc(-c3ccc(Cl)s3)nc3ccccc23)sc(C(N)=O)c1C,n,55.6,n,n,n,n,n,
O=C(CN1C(=O)/C(=C/c2ccco2)SC1=S)NC1CCS(=O)(=O)C1 (stereo unspecified),58.4,75.9,n,45.1,n,n,n,
Cc1cccc(NC(=O)CSc2cc(C)c(C#N)c3nc4ccccc4n23)c1,n,52.3,n,n,n,n,n,
OCC(O)C1OC(c2ccco2)OC(CO)C1O (stereo unspecified),n,n,n,n,n,x,x,
Cc1ccc(S(=O)(=O)N(Cc2ccccc2F)C(=O)N2CCN(C)CC2)cc1,n,n,n,n,n,x,x,
CCC(=O)N1N=C(c2c(-c3ccccc3)c3cc(Cl)ccc3[nH]c2=O)CC1c1ccco1 (stereo unspecified),n,52,n,n,n,n,n,
CCOc1ccc(Br)cc1C(=O)Nc1ccc(C(=O)NCC(C)C)cc1,n,63,n,n,n,n,n,
COC(=O)c1ccccc1NC(=O)CCS(=O)(=O)c1ccc(Br)cc1,79.8,90.5,n,n,n,95.2,n,Beacon interf DR=n
COc1ccc(-c2nc(CCNC(=O)c3ccco3)cs2)cc1OC,n,83.5,n,n,n,n,n,
CCc1ccc(NS(=O)(=O)c2ccc3oc(=O)ccc3c2)cc1,n,n,n,n,n,x,x,
CCc1ccc(CNCCNC(=O)c2ccco2)cc1,n,n,n,n,n,x,x,
CCOC(=O)CN1C(=O)S/C(=C\c2ccc(-c3cccc(C(=O)O)c3C)o2)C1=O,n,n,n,n,n,x,x,
C=CCC[C@H](Cc1ccc(F)cc1)C(=O)OC[C@H](Cc1c[nH]c2ccccc12)NC(=O)[C@@H](CC=C)CC(=O)N[C@@H](CO)Cc1ccccc1,n,69.2,n,n,n,n,n,
O=C(N/N=C/c1ccc([N+](=O)[O-])o1)c1cc2c(ccc3ccccc32)o1,93.7,84.9,n,95.3,79.1,n,n,
CC(C)n1ncc2c(C(=O)NCc3cccnc3)cc(C3CC3)nc21,n,n,n,n,n,x,x,
CN(CC(=O)Nc1ccc(Cl)c(Cl)c1)C(=O)CNC(=O)C1CCCCC1,n,n,n,n,n,x,x,
C[C@H](CO)N1C[C@H](C)[C@H](CN(C)C(=O)c2ccccc2)OCc2cnnn2CCCC1=O,x,n,n,n,n,x,x,
CN(C)CCCN(C(=O)/C=C/c1cccs1)c1nc2ccc(F)cc2s1,n,n,n,n,n,x,x,
Cc1c(=O)n(OCc2ccccc2F)c2ccccc2[n+]1[O-],n,84,n,n,n,n,n,
COC(=O)C1(CC2CC(c3cccc(Br)c3)=NO2)CCN(C(=O)OC(C)(C)C)CC1 (stereo unspecified),n,n,n,n,n,x,x,
SMILES,Scp-1 inhibitor,DNMT1 inh,SUMO1-SIM PPI,STEP inh,LMPTP block,DNMT1 inh conf,DNMT1 interf,others
O=S(=O)(c1ccc2c(c1)CCN2)N1CCOCC1,n,101.7,n,n,n,n,n,
COc1ccc(N(C(=O)Cn2nnc(-c3ccc(Cl)cc3)n2)C(C(=O)NCC2CCCO2)c2ccc(C)cc2)cc1 (stereo unspecified),n,55,n,n,n,n,n,
CCN1C[C@@H]2[C@@H]3C(=O)N(C)C(=O)[C@@H]3[C@](C)(C1=O)N2C(=O)c1ccc(Br)cc1,n,n,n,n,n,x,x,
Cc1ccc(N2C(=O)N(c3ccc(C)cc3)C3CS(=O)(=O)CC32)cc1 (stereo unspecified),n,n,n,n,n,x,x,
CCOc1ccc2noc3c2c1C(=O)c1ccccc1-3,n,+,n,n,n,140,134,
CC(C)CNC(=O)C1(C)CCCN1Cc1ccc(S(C)(=O)=O)cc1 (stereo unspecified),x,n,n,n,n,x,x,
CC(C)CNC(=O)COC(=O)c1c2c(nc3ccccc13)/C(=C\c1cccs1)CC2,n,n,n,n,n,x,x,
O=C(CCCN1C(=O)/C(=C/c2ccco2)SC1=S)Nc1cccc(C(=O)O)c1,51.2,86.1,50.3,n,n,n,n,
C=C(C)C(=O)Nc1ccc2nn(-c3ccccc3O)nc2c1,x,n,n,n,n,x,x,
O=C(Nc1ccc(Cl)c(-c2nc3ccccc3[nH]2)c1)c1ccc2c(c1)OCO2,n,n,n,n,n,x,x,
O=C(NC1(O)C(=O)c2ccccc2C1=O)c1ccccc1,n,n,n,n,n,x,x,
COC(=O)c1c(C(=O)OC)c(C)n(Cc2ccco2)c1C,n,n,n,n,n,x,x,
CCOc1cc(S(=O)(=O)NCCCN2CCOCC2)c(C)cc1C,n,n,n,n,n,x,x,
Clc1ccc(OCc2nn3c(-c4ccccc4)nnc3s2)c(Cl)c1,n,59,n,n,n,n,n,
CCCCn1c(N)c(-c2nc3ccccc3o2)c2c([N+](=O)[O-])nn(CC)c(=O)c21,n,56,n,n,n,n,n,
CCCCN(CC)CCNc1c(NC2CCN(C(=O)OCC)CC2)c(=O)c1=O,n,66.1,n,n,n,n,n,
O=C1/C(=C/c2ccco2)Oc2c1ccc(O)c2CN1CCCCC1,n,78.8,n,n,n,n,n,
CCCCn1nnnc1C1(C)CCC(=O)N1CC1CCCCC1 (stereo unspecified),x,x,n,x,n,x,x,

# Bioassay records as filed in PubChem BioAssay.
